Test results taken from ChEMBL document CHEMBL1149770, “Synthesis and antimicrobial studies of novel dichlorofluorophenyl containing aminotriazolothiadiazines” (2008).
Values after ≈ are worked out from the molar mass of the structure shown.

Legend:
[1] = test system: Trichophyton mentagrophytes; test: Antifungal activity against Trichophyton mentagrophytes after 48 hrs […]; type: functional
Aspergillus fumigatus [2] = test: Antifungal activity against Aspergillus fumigatus after 48 hrs […]; type: functional
Klebsiella pneumoniae [3] = test: Antibacterial activity against Klebsiella pneumoniae after 24 hrs by broth dilution technique; type: functional
How it was run: (§1)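 MIC by broth dilution in nutrient broth with logarithmic serial twofold dilutions of compound. Inoculum approx. 5×10^5 c.f.u actively dividing bacteria. Incubated 24 h at 37 °C, growth monitored visually and spectrophotometrically. MIC taken as the lowest concentration (highest dilution) arresting growth. Ciprofloxacin reference.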

Aspergillus flavus [4] = test: Antifungal activity against Aspergillus flavus after 48 hrs […]; type: functional
Candida albicans [5] = test: Antifungal activity against Candida albicans after 48 hrs […]; type: functional
Staphylococcus aureus [6] = test: Antibacterial activity against Staphylococcus aureus ATCC 25923 after 24 hrs by broth dilution technique; type: functional; conditions: ATCC 25923, 24 h; how it was run: as §1
Pseudomonas aeruginosa [7] = test: Antibacterial activity against Pseudomonas aeruginosa ATCC 27853 after 24 hrs by broth dilution technique; type: functional; conditions: ATCC 27853, 24 h; how it was run: as §1
Escherichia coli = test: Antibacterial activity against Escherichia coli ATCC 25922 after 24 hrs by broth dilution technique; type: functional; conditions: ATCC 25922, 24 h; how it was run: as §1
Talaromyces marneffei [8] = test: Antifungal activity against Penicillium marneffei after 48 hrs […]; type: functional
Aspergillus fumigatus [9] = test: Antifungal activity against Aspergillus fumigatus assessed as inhibition zone diameter […] by agar dilution method; type: functional
How it was run: (§2)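 Compounds in DMSO placed in punched wells on Sabouraud agar (peptone, glucose, agar, pH 5.7) lawned with saline spore suspension. Plates pre-dried 1 h at 37 °C. Controls in triplicate, incubation at 37 °C for 3-4 days, then inhibition zone diameter read in mm. Amphotericin B reference.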

Talaromyces marneffei [10] = test: Antifungal activity against Penicillium marneffei assessed as inhibition zone diameter […] by agar dilution method; type: functional; how it was run: as §2
[11] = test system: Trichophyton mentagrophytes; test: Antifungal activity against Trichophyton mentagrophytes assessed as inhibition zone diameter […] by agar dilution method; type: functional; how it was run: as §2
Klebsiella pneumoniae [12] = test: Antibacterial activity against Klebsiella pneumoniae assessed as inhibition zone diameter after 24 hrs […]; type: functional
How it was run: (§3)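 Disc diffusion on nutrient agar. Inoculum 1-2 × 10^7 c.f.u/ml (0.5 McFarland) spread over the plate surface. Sterile 6.25 mm filter-paper discs soaked in a known concentration of compound. Solvent and growth controls included. Plates incubated inverted 24 h at 37 °C, then inhibition zone diameter measured in mm. Ciprofloxacin reference.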

Pseudomonas aeruginosa [13] = test: Antibacterial activity against Pseudomonas aeruginosa ATCC 27853 assessed as inhibition zone diameter after 24 hrs […]; type: functional; how it was run: as §3
Streptococcus pyogenes [14] = test: Antibacterial activity against Streptococcus pyogenes assessed as inhibition zone diameter after 24 hrs by disc diffusion method
Streptococcus pyogenes [15] = test: Antibacterial activity against Streptococcus pyogenes after 24 hrs by broth dilution technique; type: functional; how it was run: as §1
Candida albicans [16] = test: Antifungal activity against Candida albicans assessed as inhibition zone diameter […] by agar dilution method; type: functional; how it was run: as §2
Staphylococcus aureus [17] = test: Antibacterial activity against Staphylococcus aureus ATCC 25923 assessed as inhibition zone diameter after 24 hrs […]; type: functional; how it was run: as §3
Aspergillus flavus [18] = test: Antifungal activity against Aspergillus flavus assessed as inhibition zone diameter […] by agar dilution method; type: functional; how it was run: as §2

Row | MIC [1] [µg/mL] | MIC (Aspergillus fumigatus [2]) [µg/mL] | MIC (Klebsiella pneumoniae [3]) [µg/mL] | MIC (Aspergillus flavus [4]) [µg/mL] | MIC (Candida albicans [5]) [µg/mL] | MIC (Staphylococcus aureus [6]) [µg/mL] | MIC (Pseudomonas aeruginosa [7]) [µg/mL] | MIC (Escherichia coli) [µg/mL] | MIC (Talaromyces marneffei [8]) [µg/mL] | MIC (Streptococcus pyogenes [15]) [µg/mL] | SMILES | inhibition zone (IZ) (Aspergillus fumigatus [9]) [mm] | inhibition zone (IZ) (Talaromyces marneffei [10]) [mm] | inhibition zone (IZ) [11] [mm] | inhibition zone (IZ) (Klebsiella pneumoniae [12]) [mm] | inhibition zone (IZ) (Pseudomonas aeruginosa [13]) [mm] | inhibition zone (IZ) (Streptococcus pyogenes [14]) [mm] | inhibition zone (IZ) (Candida albicans [16]) [mm] | inhibition zone (IZ) (Staphylococcus aureus [17]) [mm] | inhibition zone (IZ) (Aspergillus flavus [18]) [mm]
1 | > 100 | > 100 | > 100 | > 100 | > 100 | > 100 | > 100 | > 100 | > 100 | – | CCOc1ccc(NC(=O)CSc2nnc(-c3cc(F)c(Cl)cc3Cl)n2N)cc1 | – | – | – | – | – | – | – | – | –
2 | > 100 | > 100 | > 100 | > 100 | > 100 | > 100 | > 100 | > 100 | > 100 | – | Nn1c(SCC(=O)Nc2cccc(Cl)c2Cl)nnc1-c1cc(F)c(Cl)cc1Cl | – | – | – | – | – | – | – | – | –
3 | > 100 | > 100 | > 100 | > 100 | > 100 | > 100 | > 100 | > 100 | > 100 | – | Cc1cccc(C)c1NC(=O)CSc1nnc(-c2cc(F)c(Cl)cc2Cl)n1N | – | – | – | – | – | – | – | – | –
4 | > 100 | 12.5 (≈ 29.6 µM) | 6.25 (≈ 14.8 µM) | > 100 | 25 (≈ 59.2 µM) | 6.25 (≈ 14.8 µM) | 25 (≈ 59.2 µM) | 12.5 (≈ 29.6 µM) | 6.25 (≈ 14.8 µM) | 25 (≈ 59.2 µM) | Cc1cccc(NC2=Nn3c(nnc3-c3cc(F)c(Cl)cc3Cl)SC2)c1C | 16 | 18 | – | 19 | 12 | 10 | 10 | 25 | –
5 | 6.25 (≈ 13.8 µM) | 12.5 (≈ 27.5 µM) | > 100 | 6.25 (≈ 13.8 µM) | 12.5 (≈ 27.5 µM) | > 100 | > 100 | > 100 | 12.5 (≈ 27.5 µM) | – | Cc1cc(C)c(NC(=O)CSc2nnc(-c3cc(F)c(Cl)cc3Cl)n2N)c(C)c1 | 15 | 13 | 17 | – | – | – | 11 | – | 23
6 | > 100 | > 100 | > 100 | > 100 | > 100 | > 100 | > 100 | > 100 | > 100 | – | Nn1c(SCC(=O)Nc2ccc(Cl)cc2Cl)nnc1-c1cc(F)c(Cl)cc1Cl | – | – | – | – | – | – | – | – | –
7 | 12.5 (≈ 29.6 µM) | 25 (≈ 59.2 µM) | 12.5 (≈ 29.6 µM) | 12.5 (≈ 29.6 µM) | 25 (≈ 59.2 µM) | > 100 | 12.5 (≈ 29.6 µM) | 12.5 (≈ 29.6 µM) | > 100 | 12.5 (≈ 29.6 µM) | Cc1ccc(NC2=Nn3c(nnc3-c3cc(F)c(Cl)cc3Cl)SC2)c(C)c1 | 9 | – | 12 | 14 | 18 | 11 | 8 | – | 15
8 | > 100 | > 100 | 6.25 (≈ 14.1 µM) | > 100 | > 100 | 6.25 (≈ 14.1 µM) | 6.25 (≈ 14.1 µM) | 6.25 (≈ 14.1 µM) | > 100 | 6.25 (≈ 14.1 µM) | COc1ccc(NC(=O)CSc2nnc(-c3cc(F)c(Cl)cc3Cl)n2N)cc1 | – | – | – | 21 | 32 | 23 | – | 24 | –

Continued, compound first:

Row | SMILES | MIC [1] [µg/mL] | MIC (Aspergillus fumigatus [2]) [µg/mL] | MIC (Klebsiella pneumoniae [3]) [µg/mL] | MIC (Aspergillus flavus [4]) [µg/mL] | MIC (Candida albicans [5]) [µg/mL] | MIC (Staphylococcus aureus [6]) [µg/mL] | MIC (Pseudomonas aeruginosa [7]) [µg/mL] | MIC (Escherichia coli) [µg/mL] | MIC (Talaromyces marneffei [8]) [µg/mL] | MIC (Streptococcus pyogenes [15]) [µg/mL] | inhibition zone (IZ) (Aspergillus fumigatus [9]) [mm] | inhibition zone (IZ) (Talaromyces marneffei [10]) [mm] | inhibition zone (IZ) [11] [mm] | inhibition zone (IZ) (Klebsiella pneumoniae [12]) [mm] | inhibition zone (IZ) (Pseudomonas aeruginosa [13]) [mm] | inhibition zone (IZ) (Streptococcus pyogenes [14]) [mm] | inhibition zone (IZ) (Candida albicans [16]) [mm] | inhibition zone (IZ) (Staphylococcus aureus [17]) [mm] | inhibition zone (IZ) (Aspergillus flavus [18]) [mm]
9 | Fc1cc(-c2nnc3n2N=C(Nc2cccc(Cl)c2Cl)CS3)c(Cl)cc1Cl | 25 (≈ 54 µM) | 12.5 (≈ 27 µM) | 12.5 (≈ 27 µM) | > 100 | > 100 | > 100 | 12.5 (≈ 27 µM) | 12.5 (≈ 27 µM) | 12.5 (≈ 27 µM) | – | 11 | 12 | 8 | 14 | 17 | – | – | – | –
10 | Fc1cc(-c2nnc3n2N=C(Nc2c(Cl)cccc2Cl)CS3)c(Cl)cc1Cl | 12.5 (≈ 27 µM) | 25 (≈ 54 µM) | > 100 | > 100 | 6.25 (≈ 13.5 µM) | > 100 | > 100 | 25 (≈ 54 µM) | 25 (≈ 54 µM) | 12.5 (≈ 27 µM) | 10 | 10 | 12 | – | – | 15 | 18 | – | –
11 | Cc1cc(C)c(NC2=Nn3c(nnc3-c3cc(F)c(Cl)cc3Cl)SC2)c(C)c1 | 12.5 (≈ 28.6 µM) | > 100 | 25 (≈ 57.3 µM) | > 100 | 12.5 (≈ 28.6 µM) | 6.25 (≈ 14.3 µM) | 25 (≈ 57.3 µM) | 12.5 (≈ 28.6 µM) | 12.5 (≈ 28.6 µM) | 12.5 (≈ 28.6 µM) | – | 11 | 14 | 8 | 16 | 15 | 13 | 23 | –
12 | Fc1cc(-c2nnc3n2N=C(Nc2ccc(Cl)cc2Cl)CS3)c(Cl)cc1Cl | 12.5 (≈ 27 µM) | 6.25 (≈ 13.5 µM) | 12.5 (≈ 27 µM) | 25 (≈ 54 µM) | 12.5 (≈ 27 µM) | > 100 | > 100 | 12.5 (≈ 27 µM) | 12.5 (≈ 27 µM) | – | 19 | 12 | 11 | 17 | – | – | 15 | – | 8
13 | Fc1ccc(NC2=Nn3c(nnc3-c3cc(F)c(Cl)cc3Cl)SC2)cc1 | 6.25 (≈ 15.2 µM) | 25 (≈ 60.6 µM) | 12.5 (≈ 30.3 µM) | > 100 | 12.5 (≈ 30.3 µM) | 12.5 (≈ 30.3 µM) | 12.5 (≈ 30.3 µM) | 6.25 (≈ 15.2 µM) | 6.25 (≈ 15.2 µM) | 6.25 (≈ 15.2 µM) | 6 | 19 | 18 | 16 | 24 | 22 | 14 | 15 | –
14 | Fc1ccc(NC2=Nn3c(nnc3-c3cc(F)c(Cl)cc3Cl)SC2)cc1Cl | 25 (≈ 56 µM) | > 100 | 12.5 (≈ 28 µM) | > 100 | > 100 | > 100 | 12.5 (≈ 28 µM) | 6.25 (≈ 14 µM) | 12.5 (≈ 28 µM) | 6.25 (≈ 14 µM) | – | 16 | 10 | 11 | 20 | 18 | – | – | –
15 | C[C@@H]1[C@H](O)[C@@H](C)/C=C/C=C/C=C/C=C/C=C/C=C/C=C/[C@H](O[C@@H]2O[C@H](C)[C@@H](O)[C@H](N)[C@@H]2O)C[C@@H]2O[C@](O)(C[C@@H](O)C[C@@H](O)[C@H](O)CC[C@@H](O)C[C@@H](O)CC(=O)O[C@H]1C)C[C@H](O)[C@H]2C(=O)O [AMPHOTERICIN B] | 6.25 (≈ 6.76 µM) | 6.25 (≈ 6.76 µM) | – | 6.25 (≈ 6.76 µM) | 6.25 (≈ 6.76 µM) | – | – | – | 6.25 (≈ 6.76 µM) | – | 22 | 23 | 19 | – | – | – | 20 | – | 25
16 | O=C(O)c1cn(C2CC2)c2cc(N3CCNCC3)c(F)cc2c1=O [CIPROFLOXACIN] | – | – | 6.25 (≈ 18.9 µM) | – | – | – | – | – | – | 6.25 (≈ 18.9 µM) | – | – | – | 22 | 33 | 25 | – | 25 | –
